The source made the active and inactive calls. The rule behind the calls is not given here.
Experiments:
Leishmania amazonensis [1] = assay: Antileishmanial activity against stationary-phase promastigotes of Leishmania amazonensis MHOM/BR/75/LTB0016 infected in BALB/c mouse assessed as reduction of lesion size at 30 mg/kg, po administered 5 times per week; format: functional, organism-based; design: dose 30 mg/kg
How it was run: (§1)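 BALB/c mice (five per group, specific pathogen-free) infected intradermally in the right ear with 2 × 106 L. amazonensis promastigotes. Compound diluted in PBS, given orally at 30 mg/kg/day once daily, five times a week, until day 52. Controls received oral sterile PBS. Meglumine antimoniate 30 mg/kg/day ip served as positive control. Lesions measured twice weekly by dial caliper. Parasite load from excised, weighed, minced ears by limiting dilution in Schneider's medium with 10% FCS; growth read after 7 days at 26 °C. n = 5 ears.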

Mus musculus [2] = assay: Toxicity in stationary-phase promastigotes of Leishmania amazonensis MHOM/BR/75/LTB0016 infected BALB/c mouse assessed as serum alanine aminotransferase level at 30 mg/kg, po administered 5 times per week; format: organism-based; design: dose 30 mg/kg, route oral; details: in vivo
How it was run: (§2)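 Infected BALB/c mice (2 × 10^6 promastigotes intradermally, ear) were dosed orally at 30 mg/kg/day in PBS, once daily, five times a week, to day 52. The PBS-treated group served as control. Serum was collected at euthanasia, and ALT, AST and creatinine were measured with colorimetric kits. n = 5.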

Mus musculus [3] = assay: Toxicity in stationary-phase promastigotes of Leishmania amazonensis MHOM/BR/75/LTB0016 infected BALB/c mouse assessed as serum creatinine level at 30 mg/kg, po administered 5 times per week; format: organism-based; design: dose 30 mg/kg, route oral; details: in vivo; how it was run: as §2
Mus musculus [4] = assay: Toxicity in stationary-phase promastigotes of Leishmania amazonensis MHOM/BR/75/LTB0016 infected BALB/c mouse assessed as serum aspartate aminotransferase level at 30 mg/kg, po administered 5 times per week; format: organism-based; design: dose 30 mg/kg, route oral; details: in vivo; how it was run: as §2
[5] = Cytotoxicity against Swiss mouse peritoneal macrophages after 72 hrs by Alamar blue assay; format: cell-based; details: Peritoneal macrophage cell
How it was run: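 Swiss mouse peritoneal macrophages (2 × 10^6 cells/mL) adhered 1 h at 37 °C, 5% CO2; nonadherent cells washed off. Exposed to compound (3 to 3000 μM) for 72 h, washed, then AlamarBlue (10% v/v) for 12 h at 37 °C. Absorbance read at 570 nm. IC50 by logarithmic regression. 0.1% Triton X-100 lysis as positive control; PBS vehicle control; three independent experiments.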

[6] = Selectivity index, ratio of IC50 for Swiss mouse peritoneal macrophages to IC50 for intracellular amastigotes of Leishmania amazonensis MHOM/BR/75/LTB0016
How it was run: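 Ratio of the macrophage IC50 (AlamarBlue, 72 h) to the intracellular amastigote IC50 (infection index, 72 h).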

Leishmania amazonensis [7] = assay: Antileishmanial activity against intracellular amastigotes of Leishmania amazonensis MHOM/BR/75/LTB0016 infected in Swiss mouse peritoneal macrophages assessed as growth inhibition at 12 uM after 72 hrs; format: functional; details: MHOM/BR/75/LTB0016, 72 h, read-out: GI
How it was run: (§3)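 Peritoneal macrophages from Swiss mice (6−8 weeks), plated in RPMI at 2 × 10^6 cells/mL, infected with L. amazonensis promastigotes (MOI 3.0) for 3 h at 37 °C, 5% CO2; free parasites washed off. Infected cells incubated with compound (3, 6, and 12 μM) or PBS vehicle for 72 h. Light microscopy, ≥200 cells per coverslip in duplicate. Infection index = % infected macrophages × amastigotes/total macrophages. IC50 by logarithmic regression. Three independent experiments; pentamidine (12 μM) reference.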

Leishmania amazonensis [8] = assay: Antileishmanial activity against intracellular amastigotes of Leishmania amazonensis MHOM/BR/75/LTB0016 infected in Swiss mouse peritoneal macrophages assessed as inhibition of infection index after 72 hrs by light microscopic analysis; format: functional, organism-based; how it was run: as §3
Leishmania amazonensis [9] = assay: Antileishmanial activity against stationary-phase promastigotes of Leishmania amazonensis MHOM/BR/75/LTB0016 infected in BALB/c mouse assessed as reduction of parasite burden at 30 mg/kg, po administered 5 times per week; format: functional, organism-based; design: dose 30 mg/kg; how it was run: as §1
[10] = Selectivity index, ratio of CC50 for Balb/c mouse peritoneal macrophages to IC50 for promastigotes of Leishmania amazonensis IFLA/BR/1967/PH-8; format: functional

| SMILES | Activity (Leishmania amazonensis [1]) | Activity (Mus musculus [2]) | Activity (Mus musculus [3]) | Activity (Mus musculus [4]) | IC50 [5] | Ratio IC50 [6] | inhibition of growth at 12 µM (Leishmania amazonensis [7]) | inhibition (Leishmania amazonensis [8]) | IC50 (Leishmania amazonensis [8]; MHOM/BR/75/LTB0016, 72 h) | Activity (Leishmania amazonensis [9]) | Ratio CC50/IC50 [10] |
| --- | --- | --- | --- | --- | --- | --- | --- | --- | --- | --- | --- |
| O=C(O[C@@H]1Cc2c(O)cc(O)cc2O[C@@H]1c1cc(O)c(O)c(O)c1)c1cc(O)c(O)c(O)c1 [EPIGALOCATECHIN GALLATE] | Active | Non-toxic | Non-toxic | Non-toxic | 436 µM | 129.4 | 83.6% | Dose-dependent effect | 1.6 µM | Active |  |
| CCCCCCCCCCCCCCCCOP(=O)([O-])OCC[N+](C)(C)C [MILTEFOSINE] |  |  |  |  |  |  |  |  |  |  | 28.9 |
